Assay [1] has as its target T1, Androgen receptor (Homo sapiens) (UniProt P10275).
T1 sequence (whole entry): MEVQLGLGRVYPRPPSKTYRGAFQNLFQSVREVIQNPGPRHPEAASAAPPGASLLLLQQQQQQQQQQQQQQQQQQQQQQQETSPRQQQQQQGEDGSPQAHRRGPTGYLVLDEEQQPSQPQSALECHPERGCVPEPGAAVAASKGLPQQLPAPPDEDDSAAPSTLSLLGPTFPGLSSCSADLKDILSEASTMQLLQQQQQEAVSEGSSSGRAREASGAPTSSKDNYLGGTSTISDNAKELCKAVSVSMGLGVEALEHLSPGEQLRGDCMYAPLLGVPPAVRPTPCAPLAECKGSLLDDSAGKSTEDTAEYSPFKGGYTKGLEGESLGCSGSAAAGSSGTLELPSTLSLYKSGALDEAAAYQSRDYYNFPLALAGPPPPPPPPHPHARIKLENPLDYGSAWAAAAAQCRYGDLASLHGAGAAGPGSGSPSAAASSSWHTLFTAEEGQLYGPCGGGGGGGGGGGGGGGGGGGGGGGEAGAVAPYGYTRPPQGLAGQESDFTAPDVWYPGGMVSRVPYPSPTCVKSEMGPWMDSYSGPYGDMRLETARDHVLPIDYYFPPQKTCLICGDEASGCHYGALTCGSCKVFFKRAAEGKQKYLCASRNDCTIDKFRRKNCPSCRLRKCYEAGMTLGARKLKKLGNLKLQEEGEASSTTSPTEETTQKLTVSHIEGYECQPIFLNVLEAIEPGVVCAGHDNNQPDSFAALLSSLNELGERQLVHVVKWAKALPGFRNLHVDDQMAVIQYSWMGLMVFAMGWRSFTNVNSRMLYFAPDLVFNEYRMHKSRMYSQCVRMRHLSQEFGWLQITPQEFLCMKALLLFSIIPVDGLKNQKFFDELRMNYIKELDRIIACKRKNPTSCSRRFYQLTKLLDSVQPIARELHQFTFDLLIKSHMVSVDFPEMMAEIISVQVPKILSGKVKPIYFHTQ
As to the kind of experiment: Antagonist activity at androgen receptor in human LNCaP cells assessed as reduction in DHT-induced PSA expression by luciferase reporter gene assay. Type of assay: functional, cell-based. A digest of the protocol: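 LNCaP cells carrying a PSA-luc reporter were treated with compound at 1 and 2.5 μM in the presence of 1 nM DHT. Fold suppression was calculated relative to 1 nM DHT alone. Run in triplicate.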
In general terms: Reporter assays use an easily measured gene product as a stand-in for the process of interest.

Assay [2] deals with PC-3. Put plainly: Antagonist activity at androgen receptor T887A mutant expressed in human PC3 cells assessed as reduction in DHT-induced receptor transactivation at 0.1 to 1 uM by luciferase reporter gene assay. Type of assay: functional, cell-based. The essentials: (§1)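 Full-length wild-type or mutant AR plasmid transiently transfected into PC-3 cells with MMTV-luc and Renilla luciferase reporters. Cells treated with DMSO vehicle or compound at 0.1 and 1 μM, alone or with 0.1 nM DHT. Luciferase read as relative luciferase units. Run in triplicate.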

For assay [3], the system named is PC-3. As to the kind of experiment: Cytotoxicity against human PC3 cells incubated for 72 hrs by MTT assay. Type of assay: functional, cell-based. The note with it: PC-3, 72 h. A digest of the protocol: (§2)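 MTT assay run across a panel of prostate cancer cell lines.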
On the technique in general: Tetrazolium assays rely on reduction of a dye to a coloured formazan, in cell work by metabolically active cells.

In assay [4] the target is T1, Androgen receptor (Homo sapiens). As to the kind of experiment: Antagonist activity at androgen receptor in human PC3 cells assessed as increase in Maspin promoter activity at 5 uM by luciferase reporter gene assay. The class given is functional, cell-based. The note with it: PC-3. The essentials:
(§3)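 PC-3 cells were transfected with maspin-luc, with or without cotransfected AR. Cells were exposed to DMSO vehicle or compound at 2.5 and 5 μM. Luciferase activity was measured in triplicate.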

The test system of assay [5] is T2, Androgen receptor (Homo sapiens), P10275 [H875Y].
T2 sequence (whole entry): T1 sequence (whole entry) with H875Y
Put plainly: Agonist activity at androgen receptor H874Y mutant expressed in human PC3 cells assessed as stimulation of receptor transactivation at 0.1 to 1 uM by luciferase reporter gene assay. The class given is functional, cell-based. The note with it: PC-3. A digest of the protocol: as §1

The target in assay [6] is T1, Androgen receptor (Homo sapiens). As to the kind of experiment: Antagonist activity at androgen receptor expressed in human PC3 cells assessed as reduction in DHT-induced receptor transactivation at 0.1 to 1 uM by luciferase reporter gene assay. Type of assay: functional, cell-based. The note with it: PC-3. A digest of the protocol:
as §1

Assay [7] has the same target. Put plainly: Antagonist activity at androgen receptor in human PC3 cells assessed as increase in Maspin promoter activity at 2.5 uM by luciferase reporter gene assay. The class given is functional, cell-based. The note with it: PC-3. A digest of the protocol: as §3
Assay [8] can be described thus: Cytotoxicity against human C4-2B cells incubated for 72 hrs by MTT assay. The class given is functional, cell-based. The conditions noted are these: LNCaP C4-2B. The essentials: as §2
In assay [9] the target is T1, Androgen receptor (Homo sapiens). Put plainly: Antagonist activity at androgen receptor in human LNCaP cells assessed as reduction in DHT-induced PSA expression incubated for 24 hrs by RT-PCR.
For assay [10] the target is unchanged. Put plainly: Antagonist activity at androgen receptor in human LNCaP cells assessed as increase in Maspin protein expression at 1 to 5 uM incubated for 24 hrs by Western blotting. A general note: In western blotting, separated proteins are transferred to a membrane and probed.

Where a chain is given by its changes, count along the chain named. Activity calls are given as the source filed them. No cut-off for these calls is given here.

Usually IC50 stands for the point on the concentration scale where inhibition reaches its midpoint. Low values mean greater potency, high ones weaker potency.

In the case of `Cc1coc2c1C(=O)C(=O)c1c-2ccc2c1CCCC2(C)C` [TANSHINONE IIA], the Activity result in assay [1] and in assay [9] was “Dose-dependent effect” in each case. The outcome in assay [2], in assay [4], in assay [6], in assay [7] and in [10] was Active. Moreover, the IC50 in assay [3] came to 3300 nM; in assay [8] it was 400 nM. For the same molecule, the result in assay [5] was inactive.

The values are drawn from ChEMBL document CHEMBL2163220 (J Med Chem, 2012).
